Screening data as filed in PubChem.
In the library only some 0.79% were active in any assay of this set; here they are far more common.
bIAP activator: intestinal alkaline phosphatase (bovine) activation | AID 1016 | 200,000 tested, 0.17% active | activation factor at 20 µM | purified bovine IAP, CDP-star luminescence, 30 min; stronger effect = higher value; fold of DMSO-control signal, blank-subtracted;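 active = activation factor of 2 or more at 20 µM, a signal rise over negative controls twice the positive control's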
mIAP block: mouse IAP inhibition. 330,000 tested, 0.2% active. AID 2806. purified mouse IAP, CDP-Star luminescence, 30 min. inhibition, % at 10 µM;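 active = inhibition of at least 40% at 10 µM in the primary screen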;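 note: plate controls were DMSO with enzyme for no effect and no enzyme wells for full effect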
hIAP act: human IAP activation. P09923. purified human IAP, CDP-Star luminescence, 30 min; stronger effect = higher value; 1 = vehicle-only enzyme, 0 = enzyme-free background. activation factor at 10 µM. 330,000 tested, 0.16% active;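 active = activation factor of the enzyme at least 2-fold when tested at 20 µM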
Target sequence (P09923 whole entry, looked up): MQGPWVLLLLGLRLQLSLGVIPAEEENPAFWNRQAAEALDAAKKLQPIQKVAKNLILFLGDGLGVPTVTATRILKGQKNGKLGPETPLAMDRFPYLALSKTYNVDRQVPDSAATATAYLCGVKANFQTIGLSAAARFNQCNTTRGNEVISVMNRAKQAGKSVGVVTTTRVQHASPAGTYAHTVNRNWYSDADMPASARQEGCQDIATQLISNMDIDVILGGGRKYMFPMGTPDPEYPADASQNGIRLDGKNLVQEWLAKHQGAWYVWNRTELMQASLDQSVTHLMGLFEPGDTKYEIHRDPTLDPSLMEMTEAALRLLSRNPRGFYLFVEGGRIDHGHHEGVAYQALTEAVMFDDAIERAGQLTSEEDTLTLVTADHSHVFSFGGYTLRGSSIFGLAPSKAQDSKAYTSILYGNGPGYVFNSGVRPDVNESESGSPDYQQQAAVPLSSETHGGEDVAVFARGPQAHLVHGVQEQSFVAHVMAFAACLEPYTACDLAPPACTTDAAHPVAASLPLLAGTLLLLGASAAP
bIAP inhibitor: blocks bovine intestinal alkaline phosphatase activity | AID 1019 | 190,000 tested, under 10 active | inhibition, % at 20 µM | purified bovine IAP, CDP-star luminescence, 30 min;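 active = over 50% inhibition of intestinal alkaline phosphatase at 20 µM in the single-dose screen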
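Incubation: 30 min reaction at room temperature / Material: purified bovine intestinal alkaline phosphatase (IAP) enzyme / Input: enzyme at 1/65,000,000 dilution / Dosing: 20 µM single dose / Signal: CDP-star luminescence signal / Reagent: CDP-star chemiluminescent phosphatase substrate, 30 µM final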
hIAP inh: human IAP inhibition; purified IAP, CDP-Star luminescence, 30 min; inhibition, % at 10 µM; 330,000 tested, 0.12% active;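 active = inhibition reaching a set limit with compound at 10 µM in the primary screen, cut at about 35% in these data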;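 note: plate controls were DMSO wells with enzyme for no effect and no-enzyme buffer wells for full effect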
mIAP activ: increases mouse intestinal alkaline phosphatase activity; muIAP, CDP-Star luminescence, 30 min; stronger effect = higher value; 1 = vehicle-only enzyme signal, 0 = enzyme-free wells; activation factor at 10 µM; 330,000 tested, 0.24% active; AID 2805;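 active = activation factor of at least 2 at 20 µM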
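also added = chemiluminescent substrate CDP-Star | test system = mouse IAP enzyme | signal = chemiluminescence readout | compound = DMSO-dissolved test compounds | incubation = 30 min at room temperature | benchmarks = DMSO wells, no-enzyme wells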
The depositor's hits bear a star; / = no result shown.

SMILES | bIAP activator | mIAP block | hIAP act | bIAP inhibitor | hIAP inh | mIAP activ
O=C(CSc1nc2ccccc2c(=O)n1Cc1ccco1)NCc1ccco1 | 1.2 | 17 | 0.84 | -21 | 16 | 0.83
O=S1(=O)NC(CC2=CCCCC2)C2CCCCC2O1 (stereo unspecified) | / | -7 | 0.97 | / | 3 | 1.1
O=C(Nc1cccc(Cl)c1)NC1CCN(C2CCCCC2)C1 (stereo unspecified) | / | -132 | 1.1 | / | -8 | 2.3*
CN(CC(=O)Nc1ccccc1C(F)(F)F)C(=O)c1cc([N+](=O)[O-])ccc1N1CCOCC1 | / | -5 | 1.2 | / | -16 | 1.1
COc1ccc(C(=O)NCCCn2ccnc2)cc1 | 0.9 | 3 | 1.3 | 6 | -26 | 0.97
Cc1cccc(NS(=O)(=O)c2ccc3[nH]c(=O)oc3c2)c1C | / | 2 | 1.1 | / | -8 | 0.98
O=C(NCc1ccccc1)NC1(C(=O)N2CCN(c3ccccc3)CC2)CCCCC1 | 2.1* | -125 | 0.9 | -113 | 10 | 2.3*
C#CCOCCOCCOCCNc1nc(N2CCN(C(=O)[C@H]([C@@H](C)CC)n3cc(CCCN=C(N)N)nn3)CC2)nc(N2CCN(C(=O)[C@H]([C@@H](C)CC)n3cc(CCCN=C(N)N)nn3)CC2)n1 | 0.7 | -8 | 0.75 | 32 | 25 | 1.1
COc1cc(NC(=O)C(Cc2ccccc2)n2cccc2)cc(OC)c1 (stereo unspecified) | / | -109 | 1.2 | / | -19 | 2.1*
CC1CCC2C(C1)OS(=O)(=O)NC2(C)C (stereo unspecified) | / | 1 | 0.93 | / | 7 | 0.99
CCOC(=O)C(CC)Sc1nc2c(c(=O)[nH]c(=O)n2C)n1CCc1ccccc1 (stereo unspecified) | 2.8* | 18 | 1.2 | -183 | -16 | 0.82
O=C(Nc1ccccc1)Nc1cccc2ccccc12 | / | -189 | 1 | / | -2 | 2.9*
C/C(=N\Nc1cccc2cccnc12)c1ccccn1 | 1.2 | 10 | 2.1* | -17 | -106 | 0.9
CC(=O)CSc1nc2ccccc2s1 | 1 | 0 | 1 | 3 | 0 | 1
OC(c1ccccc1)c1nc2ccccc2[nH]1 (stereo unspecified) | / | -1 | 0.9 | / | 10 | 1
S=C(NCCCc1ccccc1)Nc1ccccc1Cl | 1 | -163 | 1 | 3 | -4 | 2.6*
CN(CC(=O)O/N=C(\N)c1ccc([N+](=O)[O-])cc1)S(=O)(=O)c1ccc2ccccc2c1 | 0.8 | 10 | 1.5 | 19 | -46 | 0.9
COc1ccc(N(CC(=O)NC2CCCC2)C(=O)Cn2nnc(-c3ccc(OC)c(OC)c3)n2)c(OC)c1 | / | 2 | 0.98 | / | 2 | 0.97
Cc1ccc(C(C)C)c(OCCNC(=S)Nc2cccc3ccccc23)c1 | 0.5 | -130 | 1 | 46 | -4 | 2.3*
CC1=CC(C)(C)N2C(=O)C3(N=C(N)NC(Nc4ccccc4)=N3)c3cc(C)cc1c32 (stereo unspecified) | 2.3* | -121 | 0.98 | -134 | 2 | 2.2*
COc1ccc(NC(=O)Nc2ccc(Br)c(C)c2)cc1 | 1 | -106 | 1.2 | 0 | -20 | 2.1*
COc1ccc(-n2cc(CNCCc3ncc(C)[nH]3)c(-c3ccccc3Cl)n2)cc1 | 2.4* | -8 | 1.3 | -141 | -33 | 1.1
COc1ccc(C2CC(c3ccc(C(F)(F)F)cc3)=NN2c2ccc(S(N)(=O)=O)cc2)cc1 (stereo unspecified) | / | -74 | / | / | / | 1.7
COc1ccc(CCNC(=O)CSc2cn(Cc3cccc(C)c3)c3ccccc23)cc1OC | 0.9 | -125 | 0.93 | 13 | 7 | 2.2*
Cc1cccc(NC2=NC3(CCCCC3)N=C(N)N2)c1C | 2.7* | -16 | 0.95 | -167 | 5 | 1.2
SMILES | bIAP activator | mIAP block | hIAP act | bIAP inhibitor | hIAP inh | mIAP activ
CC(=O)Nc1sc(N/N=C\c2ccccc2)nc1-c1cccs1 | 1 | 22 | 1.1 | -3 | -7 | 0.78
Cc1ncc([N+](=O)[O-])n1CC(=O)Nc1ccc(Br)cc1 | / | 1 | 0.99 | / | 1 | 0.99
CCOc1ccccc1NC(=O)CCNS(=O)(=O)c1ccc2[nH]c(=O)oc2c1 | / | 37 | 0.94 | / | 6 | 0.63
O=S(=O)(Nc1ccon1)c1ccc(F)c(F)c1 | / | -12 | 0.85 | / | 15 | 1.1
Fc1cccc(NC(=S)NCc2ccccc2Cl)c1 | / | -203 | 0.96 | / | 4 | 3*
O=C(Nc1ccc(NC(=O)C2CCCCC2)nc1)c1cccs1 | 0.9 | 2 | 1.1 | 12 | -9 | 0.98
N#CC(C#N)=C1C=C2C=C(N3CCCCC3)CCC2CC1 (stereo unspecified) | 1.5 | / | / | -51 | / | /
FC(F)Oc1ccc(NC(=S)NCc2ccccc2)cc1Cl | 0.8 | -124 | 1.2 | 19 | -19 | 2.2*
Cc1cc(C)c(C)c(S(=O)(=O)N2CCC(C(=O)Nc3ccncc3)CC2)c1C | / | -6 | 1 | / | -2 | 1.1
COc1cc([N+](=O)[O-])ccc1NC(=O)NCC1CCN(Cc2ccc(Cl)cc2)CC1 | / | -2 | 0.92 | / | 8 | 1
CC(C)(C)c1ccc(NC(=O)Nc2ccc(F)cc2)cc1 | 1 | -119 | 1 | 1 | 0 | 2.2*
C[C@H](CO)N1C[C@H](C)[C@@H](CN(C)C(=O)Nc2ccc(C(F)(F)F)cc2)Oc2ccc(NC(=O)Nc3ccc4c(c3)OCO4)cc2C1=O | / | -138 | 0.93 | / | 7 | 2.4*
CCN(CC)CCn1c(=N)n(CC(=O)c2ccc(C)cc2)c2ccccc21 | / | 41* | 1 | / | -3 | 0.59
COCCn1c(N/N=C(C)/C=C/c2ccccc2)nc2c1c(=O)[nH]c(=O)n2C | 2.8* | / | / | -179 | / | /
CCc1cccc(NC(=O)CCNS(=O)(=O)c2ccc3[nH]c(=O)oc3c2)c1 | / | 19 | 0.87 | / | 13 | 0.81
Cc1ccc(NS(=O)(=O)c2ccc(NC(=O)c3cccs3)cc2)c(C)c1 | 1 | 11 | 0.95 | -3 | 5 | 0.89
O=C(CSc1nnc(-c2ccc3c(c2)OCO3)o1)Nc1c(F)cccc1F | / | 55* | 1.2 | / | -22 | 0.45
CC(NC(=S)NCCc1ccccc1)C(c1cccs1)N1CCN(Cc2ccccc2)CC1 (stereo unspecified) | 0.3 | -430 | 1.1 | / | -12 | 5.3*
O=C(COC(=O)Cc1ccc(Br)cc1)NCc1ccc2c(c1)OCO2 | / | 0 | 1 | / | -4 | 1
COCCn1cnnc1SCC(=O)Nc1sc2c(c1C#N)CCC2 | / | 4 | 1.1 | / | -10 | 0.96
O=C(N/N=C/c1ccc(F)cc1)c1cc(-c2ccccn2)nc2ccccc12 | / | 13 | 0.96 | / | 4 | 0.87
OCCNc1ncnc2c1nnn2Cc1ccccc1 | / | -9 | 0.91 | / | 10 | 1.1
COc1ccc(NC(=O)Nc2ccc3c(c2)C(=O)N([C@H](C)CO)C[C@H](C)[C@@H](CN(C)C(=O)Nc2ccccc2)O3)cc1 | / | -185 | 1 | / | -4 | 2.9*
CCCOC(=O)c1ccc(NC(=O)Oc2ccccc2)cc1 | 2.6* | -4 | 0.85 | -157 | 15 | 1
O=C1c2ccccc2S(=O)(=O)c2cc(N3CCC(C(=O)N4CCCCC4)CC3)ccc21 | / | -2 | 0.81 | / | 19 | 1
O=C(Nc1ccccc1)Nc1ccc(Br)c(Cl)c1 | 1 | -234 | 1.3 | 0 | -29 | 3.3*
